≈ marks a conversion by molar mass, not a printed value. Calls of active or inactive are those of the source. The calls are words filed in the database; no cut-off is given here.
Columns and labels:
[1] = system: Staphylococcus epidermidis; test: Bactericidal activity against Staphylococcus epidermidis INCQS 00016 ATCC 12228 incubated for 24 hrs followed by transfer of microbial suspension to agar plates and measured after 24 hrs post transfer by resazurin dye-based colorimetric analysis; format: functional; settings: ATCC 12228 INCQS 00016, 24 h, read-out: MBC99.9
Method in brief: (§1)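 For MBC, 10 µL from each clear MIC well was plated on agar and incubated 24 h at 37°C. MBC is the minimum concentration inhibiting 99.9% of growth. […] Triplicate.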

Pseudomonas aeruginosa [2] = test: Bactericidal activity against Pseudomonas aeruginosa INCQS 00099 ATCC 27853 at 256 ug/ml incubated for 24 hrs followed by transfer of microbial suspension to agar plates and measured after 24 hrs post transfer by resazurin dye-based colorimetric analysis; format: functional, organism-based; method in brief: as §1
Staphylococcus aureus [3] = test: Antimicrobial activity against methicillin-resistant Staphylococcus aureus BMB9393 assessed as zone of inhibition at 5 mg/ml after 18 to 24 hrs by disc diffusion method; format: functional; settings: read-out: IZ
[4] = system: Staphylococcus epidermidis; test: Ratio of MBC99.9 to MIC for Staphylococcus epidermidis INCQS 00016 ATCC 12228; format: functional, ATCC 12228 INCQS 00016
Method in brief: (§2)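 MBC/MIC ratio from the 24 h, 37°C microdilution MIC and the agar-plating MBC (99.9% growth inhibition). A ratio ≤2 was classed as bactericidal and ≥4 as bacteriostatic.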

Staphylococcus simulans [5] = test: Bactericidal activity against Staphylococcus simulans INCQS 00254 ATCC 27851 at 256 ug/ml incubated for 24 hrs followed by transfer of microbial suspension to agar plates and measured after 24 hrs post transfer by resazurin dye-based colorimetric analysis; format: functional, organism-based; method in brief: as §1
Staphylococcus aureus [6] = test: Bactericidal activity against Staphylococcus aureus INCQS 00015 ATCC 25923 at 256 ug/ml incubated for 24 hrs followed by transfer of microbial suspension to agar plates and measured after 24 hrs post transfer by resazurin dye-based colorimetric analysis; format: functional, organism-based; method in brief: as §1
Staphylococcus aureus [7] = test: Antimicrobial activity against methicillin-resistant Staphylococcus aureus BMB9393 at 256 ug/ml after 24 hrs by microdilution assay; format: functional, organism-based
Escherichia coli [8] = test: Bactericidal activity against Escherichia coli INCQS 00033 ATCC 25922 at 256 ug/ml incubated for 24 hrs followed by transfer of microbial suspension to agar plates and measured after 24 hrs post transfer by resazurin dye-based colorimetric analysis; format: functional, organism-based; settings: ATCC 25922 INCQS 00033; method in brief: as §1
[9] = system: Staphylococcus epidermidis; test: Antimicrobial activity against Staphylococcus epidermidis INCQS 00016 ATCC 12228 assessed as zone of inhibition at 5 mg/ml after 18 to 24 hrs by disc diffusion method; format: functional; settings: ATCC 12228 INCQS 00016, read-out: IZ
Staphylococcus simulans [10] = test: Antimicrobial activity against Staphylococcus simulans INCQS 00254 ATCC 27851 assessed as zone of inhibition at 5 mg/ml after 18 to 24 hrs by disc diffusion method; format: functional; settings: read-out: IZ
Pseudomonas aeruginosa [11] = test: Antimicrobial activity against Pseudomonas aeruginosa INCQS 00099 ATCC 27853 assessed as zone of inhibition at 5 mg/ml after 18 to 24 hrs by disc diffusion method; format: functional; settings: read-out: IZ
Staphylococcus aureus [12] = test: Antimicrobial activity against Staphylococcus aureus INCQS 00015 ATCC 25923 at 256 ug/ml after 24 hrs by microdilution assay; format: functional, organism-based
Staphylococcus aureus [13] = test: Antimicrobial activity against Staphylococcus aureus INCQS 00015 ATCC 25923 assessed as zone of inhibition at 5 mg/ml after 18 to 24 hrs by disc diffusion method; format: functional; settings: read-out: IZ
Staphylococcus aureus [14] = test: Bactericidal activity against methicillin-resistant Staphylococcus aureus BMB9393 at 256 ug/ml incubated for 24 hrs followed by transfer of microbial suspension to agar plates and measured after 24 hrs post transfer by resazurin dye-based colorimetric analysis; format: functional, organism-based
Method in brief: (§3)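 From MIC wells with no visible growth, 10 µL is transferred to agar plates and incubated 24 h at 37°C. MBC is the minimum concentration inhibiting 99.9% of growth. […] Triplicate.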

Enterococcus faecalis = test: Antimicrobial activity against Enterococcus faecalis INCQS 00234 ATCC 29212 assessed as zone of inhibition at 5 mg/ml after 18 to 24 hrs by disc diffusion method; format: functional; settings: ATCC 29212 INCQS 00234, read-out: IZ
Proteus mirabilis = test: Antimicrobial activity against Proteus mirabilis INCQS 00095 ATCC 15290 assessed as zone of inhibition at 5 mg/ml after 18 to 24 hrs by disc diffusion method; format: functional; settings: read-out: IZ
[15] = system: Staphylococcus epidermidis; test: Antimicrobial activity against Staphylococcus epidermidis INCQS 00016 ATCC 12228 after 24 hrs by microdilution assay; format: functional; settings: ATCC 12228 INCQS 00016, 24 h
Escherichia coli [16] = test: Antimicrobial activity against Escherichia coli INCQS 00033 ATCC 25922 at 256 ug/ml after 24 hrs by microdilution assay; format: functional, organism-based; settings: ATCC 25922 INCQS 00033
Staphylococcus simulans [17] = test: Antimicrobial activity against Staphylococcus simulans INCQS 00254 ATCC 27851 at 256 ug/ml after 24 hrs by microdilution assay; format: functional, organism-based
Escherichia coli [18] = test: Antimicrobial activity against Escherichia coli INCQS 00033 ATCC 25922 assessed as zone of inhibition at 5 mg/ml after 18 to 24 hrs by disc diffusion method; format: functional; settings: ATCC 25922 INCQS 00033, read-out: IZ
Pseudomonas aeruginosa [19] = test: Antimicrobial activity against Pseudomonas aeruginosa INCQS 00099 ATCC 27853 at 256 ug/ml after 24 hrs by microdilution assay; format: functional, organism-based
Klebsiella pneumoniae = test: Antimicrobial activity against Klebsiella pneumoniae INCQS 00083 ATCC 4352 assessed as zone of inhibition at 5 mg/ml after 18 to 24 hrs by disc diffusion method; format: functional; settings: read-out: IZ
[20] = Hemolytic activity against human erythrocytes assessed as hemolysis at 200 ug/ml after 3 hrs by spectrophotometric analysis relative to control; format: ADME, cell-based, Erythrocyte; settings: read-out: Activity
Method in brief: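 Erythrocytes collected in citrate tubes, washed three times with PBS pH 7.4 by centrifugation and resuspended in PBS. Incubated with compounds at 200 µg/mL for 3 h at 37°C. Released hemoglobin was read in the supernatant at 545 nm against 1% Triton X-100 (complete lysis) and 1% DMSO (negative control). Below 10% hemolysis was taken as hemocompatible. Three independent experiments.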

Staphylococcus simulans [21] = test: Antimicrobial activity against Staphylococcus simulans INCQS 00254 ATCC 27851 after 24 hrs by microdilution assay; format: functional; settings: INCQS 00254 ATCC 27851, 24 h
Staphylococcus aureus [22] = test: Antimicrobial activity against Staphylococcus aureus INCQS 00015 ATCC 25923 after 24 hrs by microdilution assay; format: functional; settings: INCQS 00015 ATCC 25923, 24 h
Staphylococcus simulans [23] = test: Bactericidal activity against Staphylococcus simulans INCQS 00254 ATCC 27851 incubated for 24 hrs followed by transfer of microbial suspension to agar plates and measured after 24 hrs post transfer by resazurin dye-based colorimetric analysis; format: functional; settings: INCQS 00254 ATCC 27851, 24 h, read-out: MBC99.9; method in brief: as §1
Staphylococcus aureus [24] = test: Ratio of MBC99.9 to MIC for Staphylococcus aureus INCQS 00015 ATCC 25923; format: functional; method in brief: as §2
Staphylococcus aureus [25] = test: Bactericidal activity against Staphylococcus aureus INCQS 00015 ATCC 25923 incubated for 24 hrs followed by transfer of microbial suspension to agar plates and measured after 24 hrs post transfer by resazurin dye-based colorimetric analysis; format: functional; settings: INCQS 00015 ATCC 25923, 24 h, read-out: MBC99.9; method in brief: as §3
Staphylococcus simulans [26] = test: Ratio of MBC99.9 to MIC for Staphylococcus simulans INCQS 00254 ATCC 27851; format: functional; method in brief: as §2

COC(=O)c1c(C)nc(C)c2c1C(=O)C=C(NC[C@H]1O[C@@H]3OC(C)(C)O[C@@H]3[C@H]1O)C2=O
MBC [1]: 256 µg/mL (≈ 592 µM) | Activity (Pseudomonas aeruginosa [2]): inactive | zone of inhibition at 5000 µg/mL (Staphylococcus aureus [3]): 0 mm | Ratio [4]: 1 | Activity (Staphylococcus simulans [5]): inactive | Activity (Staphylococcus aureus [6]): inactive | Activity (Staphylococcus aureus [7]): inactive | Activity (Escherichia coli [8]): inactive | zone of inhibition at 5000 µg/mL [9]: 10 mm | zone of inhibition at 5000 µg/mL (Staphylococcus simulans [10]): 0 mm | zone of inhibition at 5000 µg/mL (Pseudomonas aeruginosa [11]): 0 mm | Activity (Staphylococcus aureus [12]): inactive | zone of inhibition at 5000 µg/mL (Staphylococcus aureus [13]): 0 mm | Activity (Staphylococcus aureus [14]): inactive | zone of inhibition at 5000 µg/mL (Enterococcus faecalis): 0 mm | zone of inhibition at 5000 µg/mL (Proteus mirabilis): 0 mm | MIC [15]: 256 µg/mL (≈ 592 µM) | Activity (Escherichia coli [16]): inactive | Activity (Staphylococcus simulans [17]): inactive | zone of inhibition at 5000 µg/mL (Escherichia coli [18]): 0 mm | Activity (Pseudomonas aeruginosa [19]): inactive | zone of inhibition at 5000 µg/mL (Klebsiella pneumoniae): 0 mm | hemolysis at 3 h, 200 ug/ml [20]: < 10%

COC(=O)c1c(C)nc(C)c2c1C(=O)C=C(NC[C@H]1O[C@@H]3OC(C)(C)O[C@@H]3[C@H]3OC(C)(C)O[C@H]31)C2=O
MBC [1]: 256 µg/mL (≈ 509 µM) | Activity (Pseudomonas aeruginosa [2]): inactive | zone of inhibition at 5000 µg/mL (Staphylococcus aureus [3]): 0 mm | Ratio [4]: 1 | Activity (Staphylococcus simulans [5]): inactive | Activity (Staphylococcus aureus [6]): inactive | Activity (Staphylococcus aureus [7]): inactive | Activity (Escherichia coli [8]): inactive | zone of inhibition at 5000 µg/mL [9]: 9 mm | zone of inhibition at 5000 µg/mL (Staphylococcus simulans [10]): 0 mm | zone of inhibition at 5000 µg/mL (Pseudomonas aeruginosa [11]): 0 mm | Activity (Staphylococcus aureus [12]): inactive | zone of inhibition at 5000 µg/mL (Staphylococcus aureus [13]): 0 mm | Activity (Staphylococcus aureus [14]): inactive | zone of inhibition at 5000 µg/mL (Enterococcus faecalis): 0 mm | zone of inhibition at 5000 µg/mL (Proteus mirabilis): 0 mm | MIC [15]: 256 µg/mL (≈ 509 µM) | Activity (Escherichia coli [16]): inactive | Activity (Staphylococcus simulans [17]): inactive | zone of inhibition at 5000 µg/mL (Escherichia coli [18]): 0 mm | Activity (Pseudomonas aeruginosa [19]): inactive | zone of inhibition at 5000 µg/mL (Klebsiella pneumoniae): 0 mm | hemolysis at 3 h, 200 ug/ml [20]: < 10%

CN[C@H](CC(C)C)C(=O)N[C@H]1C(=O)N[C@@H](CC(N)=O)C(=O)N[C@H]2C(=O)N[C@H]3C(=O)N[C@H](C(=O)N[C@H](C(=O)O)c4cc(O)cc(O)c4-c4cc3ccc4O)[C@H](O)c3ccc(c(Cl)c3)Oc3cc2cc(c3O[C@@H]2O[C@H](CO)[C@@H](O)[C@H](O)[C@H]2O[C@H]2C[C@](C)(N)[C@H](O)[C@H](C)O2)Oc2ccc(cc2Cl)[C@H]1O [VANCOMYCIN]
zone of inhibition at 5000 µg/mL (Staphylococcus aureus [3]): 14 mm | zone of inhibition at 5000 µg/mL [9]: 15 mm | zone of inhibition at 5000 µg/mL (Staphylococcus simulans [10]): 16 mm | zone of inhibition at 5000 µg/mL (Staphylococcus aureus [13]): 16 mm | zone of inhibition at 5000 µg/mL (Enterococcus faecalis): 16 mm | MIC (Staphylococcus simulans [21]): 2 µg/mL (≈ 1.38 µM)

COC(=O)c1c(C)nc(C)c2c1C(=O)C(Cl)=C(N)C2=O
MBC [1]: 32 µg/mL (≈ 109 µM) | Activity (Pseudomonas aeruginosa [2]): inactive | zone of inhibition at 5000 µg/mL (Staphylococcus aureus [3]): 12 mm | Ratio [4]: 1 | MIC (Staphylococcus aureus [22]): 64 µg/mL (≈ 217 µM) | Activity (Staphylococcus aureus [7]): inactive | Activity (Escherichia coli [8]): inactive | MBC (Staphylococcus simulans [23]): 32 µg/mL (≈ 109 µM) | zone of inhibition at 5000 µg/mL [9]: 18 mm | Ratio (Staphylococcus aureus [24]): 1 | zone of inhibition at 5000 µg/mL (Staphylococcus simulans [10]): 16 mm | zone of inhibition at 5000 µg/mL (Pseudomonas aeruginosa [11]): 0 mm | MBC (Staphylococcus aureus [25]): 64 µg/mL (≈ 217 µM) | zone of inhibition at 5000 µg/mL (Staphylococcus aureus [13]): 15 mm | Activity (Staphylococcus aureus [14]): inactive | zone of inhibition at 5000 µg/mL (Enterococcus faecalis): 0 mm | zone of inhibition at 5000 µg/mL (Proteus mirabilis): 0 mm | MIC [15]: 32 µg/mL (≈ 109 µM) | Activity (Escherichia coli [16]): inactive | MIC (Staphylococcus simulans [21]): 32 µg/mL (≈ 109 µM) | zone of inhibition at 5000 µg/mL (Escherichia coli [18]): 0 mm | Activity (Pseudomonas aeruginosa [19]): inactive | Ratio (Staphylococcus simulans [26]): 1 | zone of inhibition at 5000 µg/mL (Klebsiella pneumoniae): 0 mm | hemolysis at 3 h, 200 ug/ml [20]: 10.1 to 14.4%

Reference: ChEMBL document CHEMBL4270541, “Synthesis and antimicrobial evaluation of amino sugar-based naphthoquinones and isoquinoline-5,8-diones and their halogenated compounds” (Eur J Med Chem, 2018)
